# From PubChem BioAssay
# Compounds with a hit are over-represented: about 2.6% of the library has one in this group of screens.
# SENP7 inh: blocks the human protease SENP7 | Q9BQF6 | recombinant SENP7, Z-RLRGG-aminoluciferin luminescence, 40 min | inhibition, % at 5 µM | 330,000 compounds, 1.5% hits | AID 434973;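 active = inhibition above about 50% at the single test dose, limit read from the data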;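 also: plate controls were DMSO with enzyme for no effect and no enzyme buffer wells for full effect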
# SENP6 inh: SENP6 protease inhibition. 330,000 compounds, 1.8% hits. Recombinant SENP6 catalytic domain, aminoluciferin luminescence. inhibition, % at 10 µM. Q9GZR1. AID 2599;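 active = inhibition above about 50% at the single tested dose, limit read from the data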;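 also: plate controls were DMSO wells with enzyme for no effect and DMSO wells lacking enzyme for full effect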
# SENP8 block-1: blocks the human protease SENP8; Q96LD8; 330,000 compounds, 1.2% hits; inhibition, % at 10 µM; purified SENP8, Z-RLRGG-aminoluciferin cleavage, luminescence; in the data active = inhibition above about 50%
# Target sequence (Q96LD8 whole entry, looked up): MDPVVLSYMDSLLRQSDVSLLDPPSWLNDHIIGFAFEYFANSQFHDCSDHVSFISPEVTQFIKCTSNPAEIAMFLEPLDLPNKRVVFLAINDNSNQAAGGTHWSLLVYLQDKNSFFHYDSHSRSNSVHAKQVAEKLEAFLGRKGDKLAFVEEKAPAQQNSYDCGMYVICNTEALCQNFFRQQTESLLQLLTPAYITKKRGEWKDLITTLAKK
# Platelet DG rel: platelet dense granule release activity; human platelet-rich plasma, SFLLRN dense granule ATP release, luminescence; inhibition, %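 (compounds screened at 7.5 µM in platelet-rich plasma)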; 300,000 compounds, 0.22% hits; AID 1663;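 active = mean replicate score, as percent of positive control, at or above 50; inconclusive = mean below 50 but at least one replicate at or above 50; inactive = mean and every replicate below 50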
# SENP8 block-2: SENP8 (human) protease inhibition; recombinant SENP8, Nedd8 substrate fluorescence; inhibition, % at 20 µM; 360,000 compounds, 0.64% hits; in the data active = inhibition mostly above about 40%, no sharp cut-off; inactive = mostly below about 27%
# SENP1 inh: inhibitors of human SENP1 SUMO protease catalytic domain; Q9P0U3; recombinant SENP1 catalytic domain, CyPet-SUMO1-YPet FRET cleavage; inhibition, % at 10 µM; 360,000 compounds, 0.21% hits; AID 624204;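 active = inhibition at least 30% at 10 µM, raw YFP signal under a set limit, fluorescence ratio 0.5 to 1.5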;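 also: 0% = enzyme with DMSO and 100% = no enzyme wells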
#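 Assay system: hSENP1 catalytic domain, recombinant. Amount: SENP1 enzyme, 20 pM final. Schedule: 50 min reaction, RT, dark. Technique: FRET, CFP and YFP emission. Control set: no-enzyme wells low, DMSO-plus-enzyme wells high control.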
# SENP8 conf: human SENP8 inhibition, confirmed; 6,200 compounds, 40% hits; inhibition, % at 12.5 µM; Recombinant SENP8, Z-RLRGG-aminoluciferin luminescence, 60 min; shares compounds with SENP7 inh; AID 488912;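 active = mean inhibition across replicates above about 50%, limit read from the data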
# SENP6 confirm: human SENP6 inhibition, confirmed; shares compounds with SENP7 inh; recombinant SENP6, Z-RLRGG-aminoluciferin luminescence; inhibition, % at 12.5 µM; 6,200 compounds, 58% hits
# SENP7 conf: human SENP7 inhibition, confirmed; 6,200 compounds, 69% hits; shares compounds with SENP7 inh; inhibition, % at 12.5 µM; recombinant SENP7, Z-RLRGG-aminoluciferin luminescence, 40 min
# Casp3 select: selectivity test for SENP inhibitors: human caspase-3 inhibition; shares compounds with SENP7 inh; purified caspase-3, Z-DEVD-aminoluciferin luminescence, 60 min; inhibition, % at 12.5 µM; 6,200 compounds, 60% hits; AID 488918;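 active = mean inhibition above about 50%, limit read from the data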;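 also: plate controls were enzyme with DMSO for no effect and wells without caspase-3 for full effect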
# Target sequence (P42574 28-227 limits assumed): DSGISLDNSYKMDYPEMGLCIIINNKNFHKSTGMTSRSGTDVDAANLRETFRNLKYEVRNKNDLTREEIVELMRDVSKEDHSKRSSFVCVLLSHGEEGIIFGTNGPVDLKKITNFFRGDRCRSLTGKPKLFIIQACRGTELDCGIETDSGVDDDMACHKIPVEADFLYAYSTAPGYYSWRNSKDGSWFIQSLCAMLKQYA
# Luc interf: luminescence interference (SENP counter-screen); 6,200 compounds, 39% hits; inhibition, % at 12.5 µM; shares compounds with SENP7 inh; Pre-incubated SENP8/Z-RLRGG-aminoluciferin, luciferase luminescence interference;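 active = mean inhibition above about 50% when retested at one dose, limit read from the data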;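 also: plate controls were DMSO wells with completed reaction for no effect and substrate without enzyme for full effect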
# * marks the source's active call; other numbers are inactive results; i = inactive; ? = inconclusive; / = not tested or not shown.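 The calls were made as follows, unless noted: active = mean inhibition above about 50% in the one-dose retest (limit read from the data); inactive = the rest.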
SMILES,SENP7 inh,SENP6 inh,SENP8 block-1,Platelet DG rel,SENP8 block-2,SENP1 inh,SENP8 conf,SENP6 confirm,SENP7 conf,Casp3 select,Luc interf
COc1cccc2sc(N(C)c3ccccc3)nc12,88.9*,47.4,76.1*,12.8,16.4,-0.5,-8.0,82.9*,96.5*,77.7*,82.6*
CCCCN(CC)c1nc(N)c(C#N)c(CC#N)c1C#N,5.9,22.4,6.1,3.6,-137.1,-30.4,/,/,/,/,/
COCCNc1ncnc2c1ncn2[C@H]1CN(Cc2ccco2)C[C@@H](CO)O1,/,/,/,/,5.8,2.3,/,/,/,/,/
O=C1NC[C@H](c2ccccc2)N(CCc2cccc(F)c2)C1=O,-2.2,0.1,-7.9,-5.5,5.9,2.5,/,/,/,/,/
O=C(Nc1cccnc1)c1cc(-c2cccs2)on1,83.9*,74.0*,50.6*,-2.7,-8.0,-3.6,16.0,34.0,80.2*,79.0*,-0.8
Cc1ccc(C(=O)n2c(=S)nc3ccccn32)cc1,/,/,/,22.4,/,/,/,/,/,/,/
Fc1ccccc1CSc1nc2ccccc2[nH]1,85.3*,82.9*,78.5*,-8.8,16.2,1.8,86.4*,85.3*,95.5*,83.4*,85.6*
O=C(Nc1ccc2c(c1)OCO2)c1ccc(Cl)cc1Cl,72.4*,52.0*,55.2*,-9.9,11.7,0.6,36.5,55.8*,86.0*,68.6*,64.5*
Cc1ccc(NC(=O)c2cc(F)c(F)cc2Cl)nc1,4.2,-13.6,-8.3,3.9,3.9,2.5,/,/,/,/,/
CCOC(=O)c1csc(-c2ccc(COC(=O)c3ccccc3)o2)n1,/,/,/,/,8.5,0.0,/,/,/,/,/
CCCN1C(=O)c2ccc(C(=O)Nc3ccccc3C(=O)O)cc2C1=O,15.6,88.6*,79.5*,0.7,17.6,-0.2,85.6*,85.1*,96.9*,43.6,89.4*
COc1ccc(-n2nnnc2SCC(=O)Nc2nnc(C)s2)cc1OC,94.8*,-0.5,-4.4,16.6,4.4,1.5,-23.6,-16.1,-6.9,-7.7,-4.6
O=S1(=O)CC(N2CCN(CCO)CC2)CN1Cc1cn(Cc2ccc(C(F)(F)F)cc2)nn1 (stereo unspecified),/,/,/,/,18.9,-2.6,/,/,/,/,/
Cc1cc([N+](=O)[O-])ccc1NC(=O)CCC(=O)N1CCCCCC1,-4.0,-7.5,0.4,17.7,2.2,0.8,/,/,/,/,/
O=C(c1ccc([N+](=O)[O-])cc1)N1CCN(c2ncc(Br)cn2)CC1,-10.2,-37.1,-5.9,0.6,12.7,-0.2,/,/,/,/,/
CCSc1cc(N2CCCC2)nc(-c2ccc(Cl)cc2)n1,8.6,7.8,9.2,/,-52.9,1.3,/,/,/,/,/
Cc1cccc2cc(-c3nc4ccc(C(=O)O)cc4[nH]3)c(=O)oc12,85.7*,88.2*,85.8*,10.8,-282.4,-25.3,93.5*,94.2*,100.2*,98.4*,56.4*
Cc1ccc(C(=O)Nc2scc(-c3ccccc3)c2C(=O)O)o1,57.1*,49.9,66.5*,8.7,-253.1,1.1,85.5*,85.0*,96.1*,92.2*,81.7*
Cc1ccc2c(c1)N=C(c1ccc(F)cc1)CO2,97.4*,97.8*,95.0*,/,-155.6,9.0,4.4,97.0*,102.2*,90.6*,49.9
Cc1c(N2C(=O)/C(=C\c3ccccc3O)SC2=S)c(=O)n(-c2ccccc2)n1C,2.7,15.2,0.3,10.5,17.9,3.5,/,/,/,/,/
Cc1ccc(-n2nc3cc(C)c(N)cc3n2)cc1,-0.5,39.3,13.1,3.0,i,-4.3,/,/,/,/,/
